Activity calls are given as the source filed them. The rule behind the calls is not given here.
Legend:
[1] = biological target: T1, 17-beta-hydroxysteroid dehydrogenase type 3 (Homo sapiens) (UniProt P37058); assay: Inhibition of 17beta-HSD3 (unknown origin) expressed in human LNCAP cells assessed as reduction in [14C]-testosterone formation from [14C]-4-androstene-3,17-dione at 0.1 uM measured after 1 hr relative to control; assay type: cell-based
T1 sequence (whole entry): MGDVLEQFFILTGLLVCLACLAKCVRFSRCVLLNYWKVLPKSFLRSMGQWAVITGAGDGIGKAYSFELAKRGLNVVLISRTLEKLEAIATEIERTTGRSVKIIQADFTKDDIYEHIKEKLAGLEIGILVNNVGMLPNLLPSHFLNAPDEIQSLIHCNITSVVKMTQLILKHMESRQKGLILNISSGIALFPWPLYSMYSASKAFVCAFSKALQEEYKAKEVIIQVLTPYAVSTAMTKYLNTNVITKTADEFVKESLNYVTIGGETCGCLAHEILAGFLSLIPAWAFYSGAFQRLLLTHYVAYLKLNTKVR
How it was run: (§1)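 LNCaP cells stably transfected with 17β-HSD3 were plated at 10,000 per well in hygromycin-free medium and grown 2 days. They were then given 15 nM [14C]-4-androstenedione plus inhibitor at 0.1, 0.5 or 1.0 µM (0.05% DMSO final) for 1 h. Steroids were ether-extracted, separated by TLC and quantified by radioimaging. Results are % inhibition of conversion to T.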

[2] = biological target: T1, 17-beta-hydroxysteroid dehydrogenase type 3 (Homo sapiens); assay: Inhibition of 17beta-HSD3 (unknown origin) expressed in human LNCAP cells assessed as reduction in [14C]-testosterone formation from [14C]-4-androstene-3,17-dione at 0.5 uM measured after 1 hr relative to control; assay type: cell-based; how it was run: as §1
[3] = biological target: T1, 17-beta-hydroxysteroid dehydrogenase type 3 (Homo sapiens); assay: Inhibition of 17beta-HSD3 (unknown origin) expressed in human LNCAP cells assessed as reduction in [14C]-testosterone formation from [14C]-4-androstene-3,17-dione at 1 uM measured after 1 hr relative to control; assay type: cell-based; how it was run: as §1
[4] = biological target: T2, 17-beta-hydroxysteroid dehydrogenase type 3 (Homo sapiens, UniProt P37058); assay: Inhibition of 17beta-HSD3 (unknown origin) expressed in human LNCAP cells assessed as reduction in [14C]-testosterone formation from [14C]-4-androstene-3,17-dione measured after 1 hr; assay type: cell-based
T2 sequence (P37058 whole entry): T1 sequence (whole entry)
How it was run: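 Transfected LNCaP[17β-HSD3] cells were incubated 1 h with 15 nM [14C]-4-androstenedione and inhibitor at seven concentrations (0.001–5.0 µM; 0.05% DMSO). [14C]-T formation was measured by TLC and radioimaging. IC50 was obtained by curve fitting, averaging two independent experiments in triplicate.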

[5] = biological target: T3, 17-beta-hydroxysteroid dehydrogenase type 3 (Rattus norvegicus, UniProt O54939); assay: Inhibition of 17beta-HSD3 in Sprague-Dawley rat testes microsomal fraction assessed as reduction in [14C]-testosterone formation from [14C]-4-androstene-3,17-dione measured after 2 hrs; parameters: species or system Testis
T3 sequence (O54939 whole entry): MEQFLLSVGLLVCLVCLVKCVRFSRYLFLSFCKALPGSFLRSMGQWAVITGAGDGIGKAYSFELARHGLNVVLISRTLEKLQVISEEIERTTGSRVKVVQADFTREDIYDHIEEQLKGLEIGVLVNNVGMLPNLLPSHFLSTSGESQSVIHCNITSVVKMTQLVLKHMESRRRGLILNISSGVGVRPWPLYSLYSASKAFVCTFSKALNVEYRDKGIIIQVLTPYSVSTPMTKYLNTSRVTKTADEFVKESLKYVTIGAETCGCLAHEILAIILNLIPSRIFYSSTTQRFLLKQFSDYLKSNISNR
How it was run: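 The enzyme source was a microsomal fraction from Sprague-Dawley rat testes, prepared by homogenization in phosphate/sucrose/EDTA buffer (pH 7.5) and centrifugation at 100,000 g. The assay ran 2 h at 37 °C in 50 mM sodium phosphate (pH 7.4, 20% glycerol, 1 mM EDTA) with NADPH cofactor and [14C]-4-androstenedione. [14C]-T formation was measured at six inhibitor concentrations in triplicate, and IC50 was fitted from the curves.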

[6] = Stability of the compound in human liver S9 fraction at 10 uM measured after 1 hr by NADPH by HPLC-MS analysis; assay type: ADME, subcellular; settings: s9, 1 h
How it was run: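 Substrate (10 µM) was incubated 1 h at 37 °C with 40 µg human liver S9 fraction in 50 mM Tris with 10 mM MgCl2, with or without 10 mM NADPH. The reaction was stopped with MeOH. Remaining parent was measured by HPLC-MS (UV 190 nm) as the AUC ratio with/without NADPH ×100. Values are the mean ± SD of four independent experiments.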

[7] = Plasma concentration in mouse at 25 mg/kg, sc administered as single dose measured after 3 hrs by LC-MS/MS analysis; assay type: ADME, organism-based
How it was run: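 Female mice were fasted 8 h, then given a single 25 mg/kg subcutaneous dose in 0.1 mL of 0.4% aqueous methylcellulose with 8% DMSO. At 3 h, blood was taken by cardiac puncture into K-EDTA tubes (3 mice per group). Plasma was extracted and analysed by LC-MS/MS against a plasma calibration curve.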

[8] = system: LAPC4; assay: Antiproliferative activity against human LAPC4 cells expressing androgen receptor assessed as inhibition of cell proliferation at 0.1 uM supplemented with fresh medium containing compounds every 3 days for 7 days by MTS assay relative to control; assay type: functional
How it was run: (§2)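 Androgen-dependent LAPC-4 cells were seeded at 5,000 per well in IMDM with 5% dextran-coated charcoal-treated FBS and pre-incubated 24 h at 37 °C, 5% CO2. Compounds were added from DMSO stock at 0.1, 0.5 and 1.0 µM, with 0.05% DMSO in controls. Incubation lasted 7 days, with a medium change at day 3. Growth was read by MTS (4 h, 490 nm) as % of untreated control (100%), in triplicate.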

[9] = system: LAPC4; assay: Antiproliferative activity against human LAPC4 cells expressing androgen receptor assessed as inhibition of cell proliferation at 0.5 uM supplemented with fresh medium containing compounds every 3 days for 7 days by MTS assay relative to control; assay type: functional; how it was run: as §2
[10] = system: LAPC4; assay: Antiproliferative activity against human LAPC4 cells expressing androgen receptor assessed as inhibition of cell proliferation at 1 uM supplemented with fresh medium containing compounds every 3 days for 7 days by MTS assay relative to control; assay type: functional; how it was run: as §2
[11] = system: PC-3; assay: Antiproliferative activity against AR-deficient human PC3 cells assessed as reduction in cell proliferation at 0.1 uM measured after 3 days by MTS assay relative to control; assay type: functional; parameters: scale not given: the % may be the effect or the level left
How it was run: (§3)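 Androgen-independent PC-3 cells were plated at 3,000 per well in triplicate in RPMI-1640 with 10% FBS. Compounds were added at 0.1, 0.5 and 1.0 µM from DMSO stock, with 0.05% DMSO in controls, and incubated 3 days. Growth was read by MTS (4 h, 490 nm) and expressed as % of non-treated control (100%).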

[12] = system: PC-3; assay: Antiproliferative activity against AR-deficient human PC3 cells assessed as reduction in cell proliferation at 0.5 uM measured after 3 days by MTS assay relative to control; assay type: functional; parameters: scale not given: the % may be the effect or the level left; how it was run: as §3
[13] = system: PC-3; assay: Antiproliferative activity against AR-deficient human PC3 cells assessed as reduction in cell proliferation at 1 uM measured after 3 days by MTS assay relative to control; assay type: functional; parameters: scale not given: the % may be the effect or the level left; how it was run: as §3
[14] = system: LAPC4; assay: Antiproliferative activity against human LAPC4 cells expressing androgen receptor assessed as inhibition of cell proliferation supplemented with fresh medium containing compounds every 3 days for 7 days by MTS assay; assay type: functional, cell-based; how it was run: as §2
[15] = system: T47D; assay: Estrogenic activity in human T47D cells assessed as stimulation of cell proliferation at 1 to 5 uM; assay type: ADME, cell-based
[16] = system: T47D; assay: Antiproliferative activity against human T47D cells assessed as reduction in cell proliferation at 1 to 5 uM; assay type: functional, cell-based
[17] = system: LAPC4; assay: Antiproliferative activity against human LAPC4 cells expressing androgen receptor assessed as inhibition of cell proliferation at 0.1 uM measured after 3 days by MTS assay relative to control; assay type: functional; settings: LAPC4, 72 h
[18] = system: LAPC4; assay: Antiproliferative activity against human LAPC4 cells expressing androgen receptor assessed as inhibition of cell proliferation at 0.5 uM measured after 3 days by MTS assay relative to control; assay type: functional; settings: LAPC4, 72 h
[19] = system: LAPC4; assay: Antiproliferative activity against human LAPC4 cells expressing androgen receptor assessed as inhibition of cell proliferation at 1 uM measured after 3 days by MTS assay relative to control; assay type: functional; settings: LAPC4, 72 h

| Compound | inhibition [1] | inhibition [2] | inhibition [3] | IC50 [4] | IC50 [5] | Stability [6] | concentration at 3 h [7] | inhibition (INH) [8] | inhibition (INH) [9] | inhibition (INH) [10] | Activity [11] | Activity [12] | Activity [13] | inhibition [14] | Activity [15] | Activity [16] | inhibition at 0.1 µM [17] | inhibition at 0.5 µM [18] | inhibition at 1 µM [19] |
| --- | --- | --- | --- | --- | --- | --- | --- | --- | --- | --- | --- | --- | --- | --- | --- | --- | --- | --- | --- |
| CC1CN(S(=O)(=O)c2ccccc2C(F)(F)F)C(C)CN1C[C@@]1(O)CC[C@@]2(C)[C@@H](CC[C@@H]3[C@@H]2CC[C@]2(C)C(=O)CC[C@@H]32)C1 (some centres not stated) | 60% | 96% | 100% | 90 nM | 80 nM | Unstable | 27.7 ng/mL | 4% | 52% | 67% | 9% | 6% | 11% | Dose-dependent effect |  |  |  |  |  |
| CC1CN(S(=O)(=O)c2ccccc2C(F)(F)F)C(C)CN1Cc1cc2c(cc1O)CC[C@@H]1[C@@H]2CC[C@]2(C)C(=O)CC[C@@H]12 (some centres not stated) | 50% | 76% | 84% | 170 nM | 120 nM |  | 89.3 ng/mL | 0% | 7% | 6% | 4% | 5% | 7% |  | Non-Toxic | inactive |  |  |  |
| CC1CN(S(=O)(=O)c2ccccc2C(F)(F)F)C(C)CN1C(=O)c1ccc2c(c1)CC[C@@H]1[C@@H]2CC[C@]2(C)C(=O)CC[C@@H]12 (some centres not stated) | 45% | 78% | 90% | 100 nM | 110 nM | Stable | 108 ng/mL | 40% | 54% | 63% | 7% | 0% | 6% | Dose-dependent effect |  |  |  |  |  |
| C#C[C@]1(O)CC[C@H]2[C@@H]3CCc4cc(OC)c(N5CCN(C(=O)[C@@H]6CCCN6C(=O)c6ccc7ccccc7n6)CC5)cc4[C@H]3CC[C@@]21C |  |  |  |  |  |  |  |  |  |  | 3% | 20% | 39% |  |  |  | 19% | 62% | 69% |
| CC1CN(S(=O)(=O)c2ccccc2C(F)(F)F)C(C)CN1CC(O)c1ccc2c(c1)CC[C@@H]1[C@@H]2CC[C@]2(C)C(=O)CC[C@@H]12 (single isomer, unassigned; diastereomer B) |  |  |  | 20 nM | 60 nM |  | 48.7 ng/mL | -3% | 32% | 44% | 8% | 6% | 5% |  |  |  |  |  |  |
| CC1CN(S(=O)(=O)c2ccccc2C(F)(F)F)C(C)CN1CCc1ccc2c(c1)CC[C@@H]1[C@@H]2CC[C@]2(C)C(=O)CC[C@@H]12 (some centres not stated) | 38% | 60% | 70% | 130 nM | 100 nM |  | 51.6 ng/mL | 48% | 80% | 79% | 1% | 5% | 1% | Dose-dependent effect | Non-Toxic | inactive |  |  |  |

— ChEMBL document CHEMBL4406803, “A- and D-Ring Structural Modifications of an Androsterone Derivative Inhibiting 17β-Hydroxysteroid Dehydrogenase Type 3: Chemical Synthesis and Structure-Activity Relationships” (J Med Chem, 2019)
